VIM-2 inh – VIM-2 metallo-beta-lactamase inhibitors, primary screen, biochemical, epi-absorbance readout, Pseudomonas aeruginosa enzyme | AID 1527, 2009 | purified VIM-2, nitrocefin hydrolysis, epi-absorbance fluorescence | 0.89% of 290,000 active | inhibition, % at 5.6 µM;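 active = inhibition above the mean of all tested compounds plus 3 SD, cutoff set per screening run, cut at about 7.5% in these data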;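 also: red hydrolysis product quenches plate fluorescence so inhibitors raise well fluorescence; 0% = enzyme with DMSO and 100% = DMSO without enzyme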
CHT inh – inhibitors of human choline transporter CHT | CHT-expressing cells, membrane potential dye, choline response; stronger effect = lower value | High affinity choline transporter 1 (Homo sapiens), Q9GZV3 | B-score at 10 µM | 0.86% of 310,000 active;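 active = B-score over 3 SD under the library average, and starting fluorescence ratio not unusually high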;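 also: choline stimulus applied at its EC90 after an EC20 pre-addition; B-score computed on integrated fluorescence ratio after choline addition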
CHT PAM – CHT positive allosteric modulators, primary screen, cell-based, membrane potential dye, choline EC20; CHT-expressing cells; stronger effect = higher value; LV-AA mutant CHT in HEK293 cells; B-score at 10 µM; 0.49% of 310,000 active;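 active = initial fluorescence not abnormally high and integrated response B-score, plate-corrected, over 3 SD above library mean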
TMEM16A inh – TMEM16A chloride channel inhibitors, primary screen, cell-based, HTS. Anoctamin-1 (Mus musculus), Q8BHY3. HEK293 TMEM16A/YFP iodide influx fluorescence, ionomycin. normalized B-score (activity score, 25-100; higher = stronger inhibition) at 10 µM. 1.2% of 310,000 active. AID 588511, 2011;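 active = ratio plate-corrected score three or more library SD toward inhibition, starting fluorescence score within five deviations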;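 also: score derived from kinetic fluorescence span divided by baseline fluorescence per well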
Target sequence (Q8BHY3 whole entry, looked up): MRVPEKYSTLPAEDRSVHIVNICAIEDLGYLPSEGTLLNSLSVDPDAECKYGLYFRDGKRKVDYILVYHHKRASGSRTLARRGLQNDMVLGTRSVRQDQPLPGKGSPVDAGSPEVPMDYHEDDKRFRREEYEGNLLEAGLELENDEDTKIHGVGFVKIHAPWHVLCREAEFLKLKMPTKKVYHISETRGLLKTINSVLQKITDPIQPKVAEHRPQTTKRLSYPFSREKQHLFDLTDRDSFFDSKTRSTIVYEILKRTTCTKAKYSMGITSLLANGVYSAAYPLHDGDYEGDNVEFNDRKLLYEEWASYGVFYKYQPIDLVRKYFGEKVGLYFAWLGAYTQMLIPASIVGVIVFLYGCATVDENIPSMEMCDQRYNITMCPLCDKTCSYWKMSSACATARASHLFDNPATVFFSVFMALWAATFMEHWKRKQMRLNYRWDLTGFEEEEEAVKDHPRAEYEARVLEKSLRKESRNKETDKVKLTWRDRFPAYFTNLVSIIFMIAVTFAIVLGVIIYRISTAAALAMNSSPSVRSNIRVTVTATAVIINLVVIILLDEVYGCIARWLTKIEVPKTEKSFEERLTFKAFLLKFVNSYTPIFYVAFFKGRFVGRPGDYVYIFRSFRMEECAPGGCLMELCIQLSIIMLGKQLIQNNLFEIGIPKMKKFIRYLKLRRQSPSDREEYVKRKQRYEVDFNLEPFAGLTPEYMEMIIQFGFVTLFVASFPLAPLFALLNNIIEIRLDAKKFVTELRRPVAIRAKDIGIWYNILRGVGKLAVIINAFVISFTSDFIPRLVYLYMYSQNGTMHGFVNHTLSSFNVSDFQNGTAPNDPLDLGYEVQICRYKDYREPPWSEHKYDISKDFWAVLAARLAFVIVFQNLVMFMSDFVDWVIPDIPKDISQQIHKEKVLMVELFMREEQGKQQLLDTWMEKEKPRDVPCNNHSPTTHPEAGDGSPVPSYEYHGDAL
ANO1 activ – TMEM16A chloride channel activators or potentiators, primary screen, cell-based, HTS; Anoctamin-1 (Mus musculus), Q8BHY3; HEK293 TMEM16A/YFP-H148Q/I152L, iodide quench fluorescence; stronger effect = lower value; B-score at 10 µM; 0.3% of 340,000 active; AID 623877, 2012;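 active = fluorescence-ratio B-score plate-corrected deviation score at least 3 library SD below zero, with starting fluorescence score within 5 deviations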;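 also: channel opened by trigger with iodide after compound preincubation; score built on the fluorescence ratio of max minus min over baseline; more negative score means more quench and so TMEM16A activation or potentiation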
IMP-1 inhibitor – IMP-1 metallo-beta-lactamase inhibitors, primary screen, biochemical, epi-absorbance readout, Pseudomonas aeruginosa enzyme; metallo-beta-lactamase IMP-1 (Pseudomonas aeruginosa); purified IMP-1, nitrocefin hydrolysis, epi-absorbance fluorescence; inhibition, % at 5.6 µM; 0.45% of 290,000 active; AID 1556, 2009;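 active = inhibition above the mean plus 3 SD of all compounds in the same screening run, cut at about 4.5% in these data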;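 also: 0% = IMP-1 with DMSO and 100% = DMSO wells lacking enzyme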
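System: purified recombinant IMP-1 beta-lactamase. Medium: Zinc- and detergent-supplemented HEPES buffer, pH 7.1. Compound: one 5.6 µM dose […]. Schedule: 15 min preincubation plus 25 min reaction at 25 °C. Technique: Epi-absorbance fluorescence, 480 nm excitation, 530 nm emission.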
CHT inh conf – CHT inhibitors, confirmation, cell-based, membrane potential dye, duplicate | shares compounds with CHT inh | CHT activity remaining % of control (stronger effect = lower value), % at 10 µM | AID 493221, 2011 | 70% of 2,400 active | CHT-expressing cells, choline membrane potential dye; LV-to-AA substituted CHT, HEK293 cells;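 active = choline transporter activity left, mean of duplicates at 10 µM, below buffer-only control mean minus 3 SD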;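 also: depolarization triggered by choline at its EC90 following an EC20 pre-addition; 0% = hemicholinium-3 full block and 100% = buffer-only control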
HEK293 CHT ctr – membrane potential effects in parental HEK293, counter-screen for CHT inhibitor project, cell-based, membrane potential dye; shares compounds with CHT inh; choline response; active = decrease or increase beyond buffer ±3SD; membrane potential ratio readout (active if shifted either direction beyond buffer ±3SD; no single direction) at 10 µM; 4% of 2,400 active;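 also: parental cells lack the transporter so any hit is non-specific; ratio is peak minus trough fluorescence over baseline after EC90 choline challenge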
Numbers without * were called inactive; i = inactive; . = not tested or not shown. The list is not random: actives were taken first. Their share in the collection is about 3.4%.

SMILES	VIM-2 inh	CHT inh	CHT PAM	TMEM16A inh	ANO1 activ	IMP-1 inhibitor	CHT inh conf	HEK293 CHT ctr
COC(=O)Nc1sccc1C(=O)Nc1sccc1C(=O)OC	-2.6	i	i	i	i	-3.0	.	.
Cc1ccc[n+](CC(=O)Nc2cc(C(F)(F)F)ccc2N2CCOCC2)c1	3.1	-8*	i	i	i	-1.2	25.1%*	i
CCOC(=O)N1CCC(Nc2ncnc3c2cnn3-c2ccc(C)cc2C)CC1	-0.4	-6.87*	i	i	i	-1.9	i	i
O=[N+]([O-])/C(C(=C(Cl)Cl)N1CCN(Cc2ccccc2)CC1)=C1\NCCN1Cc1ccc(Cl)nc1	-0.3	-12.6*	i	i	i	0.1	4.7%*	i
COC(=O)[C@]12C(=O)NC[C@H](CN1c1ccc(Cl)c(C)c1)N2C	.	.	.	.	i	.	.	.
Cc1ccc(OCC(=O)NNC(=S)NC(=O)C(C)(C)C)c(Br)c1	-5.5	-10.1*	i	i	i	-3.7	54.7%*	i
O=c1[nH]c(SCc2nc3c(cnn3-c3ccccc3)c(=O)[nH]2)nc2ccccc12	-1.2	.	.	.	i	-3.7	.	.
CCc1nn(CC(=O)NCCCN2CCN(C)CC2)c(=O)c2cc3sccc3n12	6.6	i	i	i	i	-2.6	.	.
C=CCNc1nc(SC)nc2ccsc12	-3.4	-11*	i	i	i	-3.0	3.0%*	i
O=C(C1CCN(S(=O)(=O)c2ccc3ccccc3c2)CC1)N1CCN(c2ncccn2)CC1	-4.1	-6.01*	i	i	i	-3.2	38.6%*	i
C=CC[C@H](CC(=O)NCCO)C(=O)N[C@@H](COC(=O)[C@H](CC=C)CC(=O)OC(C)(C)C)Cc1ccccc1	.	.	.	.	i	.	.	.
CN1CCN(S(=O)(=O)c2ccc(NC(=O)c3ccc(Br)s3)cc2)CC1	-0.2	-7.72*	i	i	i	-2.7	24.5%*	i
CC1CCCC(C)N1CCCNC(=O)CN1C(=O)c2cccnc2Oc2ccc(Cl)cc21 (configuration not stated)	-0.7	-7.09*	i	i	i	-1.8	18.6%*	i
COc1ccc(NC(=O)CN(C)S(=O)(=O)c2ccc3c(c2)c(=O)n(C)c(=O)n3C)cc1	-3.4	i	i	i	i	-2.1	.	.
COc1cc2nc(N3CCN(C(=O)C4COc5ccccc5O4)CC3)nc(N)c2cc1OC (configuration not stated)	-1.4	i	i	i	i	-1.2	.	.
COc1cccc(C2=NOC(C(=O)Nc3cccnc3Cl)C2)c1OC (configuration not stated)	-1.3	-11.1*	i	i	i	-2.6	i	i
CCOC(=O)N1CCN(C(=O)CCCn2c(=O)[nH]c3ccccc3c2=O)CC1	-1.2	-5.88*	i	i	i	-1.5	5.0%*	i
CCCCN(CCCC)CCNC(=O)c1cn(CC)c2ccc(S(=O)(=O)N3CCc4ccccc4C3)cc2c1=O	-0.5	-9.17*	i	i	i	0.4	12.4%*	i
Cc1cccc(-n2cc(CN3CCN(Cc4nccn4C)CC3)c(-c3cccc(F)c3)n2)c1	-3.3	-9.71*	i	i	i	-3.7	20.2%*	i
Cc1cc(=O)oc2cc(OCC(=O)NC3(C#N)CCCCC3)c(Cl)cc12	.	.	.	.	i	.	.	.
N#CC12CCCCC1CC1CCCCC1(C#N)N2N (configuration not stated)	-2.9	i	i	i	i	-3.6	.	.
COc1cccc(CN2CCCC(C(=O)c3ccc4c(c3)OCO4)C2)c1OC (configuration not stated)	-2.4	-11.8*	i	i	i	-1.2	i	i

Source: PubChem BioAssay
